Test results from PMC2895766 (Journal of medicinal chemistry, 2010).

Key:
mice = details: cited from earlier work
[1] = system: α1*-, α3β4*-, α4β2-, or α4β4-nAChR; assay type: cell-based, human; details: highest concentration tested 100 μM
[2] = molecular target: human NE transporters [h(NET)] (Homo sapiens, UniProt P23975); experiment: Inhibition of [3H]norepinephrine uptake in HEK293 cells expressing hNET; assay type: cell-based; details: ratio of IC50 values
α4β2-nAChR = α4β2-nAChR (Homo sapiens, UniProt P17787+P43681); experiment: 86Rb+ efflux assay, antagonism of carbamylcholine response, SH-EP1-hα4β2 cells; assay type: cell-based
[3] = system: nicotine-mediated antinociception (tail-flick); experiment: Tail-flick test, blockade of nicotine-induced antinociception; assay type: in vivo; details: mice
How it was run: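 Mice got saline or test compound 15 min before nicotine (2.5 mg/kg s.c.) and were tested 5 min after nicotine. Radiant heat was applied to the upper tail with a 10 s cutoff, and a pre-treatment control latency (2–4 s) was taken for each mouse. Blockade was scored as %MPE = [(test − control)/(10 − control)] × 100 and expressed as AD50 in mg/kg.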

α4β2-nAChR, sequence (P43681 29-627 limits assumed): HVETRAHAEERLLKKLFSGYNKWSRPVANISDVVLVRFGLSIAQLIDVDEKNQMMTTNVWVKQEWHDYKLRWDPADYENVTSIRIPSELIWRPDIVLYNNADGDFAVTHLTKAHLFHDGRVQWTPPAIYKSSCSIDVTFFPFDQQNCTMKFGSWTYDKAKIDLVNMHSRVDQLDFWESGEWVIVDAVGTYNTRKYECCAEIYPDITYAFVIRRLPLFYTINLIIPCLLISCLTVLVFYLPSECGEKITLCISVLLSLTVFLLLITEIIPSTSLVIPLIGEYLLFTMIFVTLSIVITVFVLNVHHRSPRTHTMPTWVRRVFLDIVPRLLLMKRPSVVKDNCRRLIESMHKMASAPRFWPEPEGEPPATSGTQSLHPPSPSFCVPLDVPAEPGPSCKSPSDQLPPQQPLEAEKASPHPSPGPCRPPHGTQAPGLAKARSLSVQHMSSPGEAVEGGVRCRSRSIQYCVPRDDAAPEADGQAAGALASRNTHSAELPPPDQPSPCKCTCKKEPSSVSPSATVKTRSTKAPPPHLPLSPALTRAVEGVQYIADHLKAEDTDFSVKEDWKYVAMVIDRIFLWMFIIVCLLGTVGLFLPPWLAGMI
α4β2-nAChR, sequence (P17787 26-502): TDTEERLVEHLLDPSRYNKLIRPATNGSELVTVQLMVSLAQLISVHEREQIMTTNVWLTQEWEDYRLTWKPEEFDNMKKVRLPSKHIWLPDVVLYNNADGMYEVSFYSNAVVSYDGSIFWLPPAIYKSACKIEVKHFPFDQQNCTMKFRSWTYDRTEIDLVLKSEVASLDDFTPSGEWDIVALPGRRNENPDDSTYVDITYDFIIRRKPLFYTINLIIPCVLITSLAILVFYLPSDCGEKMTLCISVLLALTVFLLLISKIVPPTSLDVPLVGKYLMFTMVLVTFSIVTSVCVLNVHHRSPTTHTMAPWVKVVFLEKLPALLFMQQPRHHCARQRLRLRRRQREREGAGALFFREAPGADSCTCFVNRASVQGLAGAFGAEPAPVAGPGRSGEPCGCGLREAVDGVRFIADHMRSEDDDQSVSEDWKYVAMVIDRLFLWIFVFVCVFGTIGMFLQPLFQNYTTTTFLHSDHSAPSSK
human NE transporters [h(NET)], sequence (P23975 whole entry): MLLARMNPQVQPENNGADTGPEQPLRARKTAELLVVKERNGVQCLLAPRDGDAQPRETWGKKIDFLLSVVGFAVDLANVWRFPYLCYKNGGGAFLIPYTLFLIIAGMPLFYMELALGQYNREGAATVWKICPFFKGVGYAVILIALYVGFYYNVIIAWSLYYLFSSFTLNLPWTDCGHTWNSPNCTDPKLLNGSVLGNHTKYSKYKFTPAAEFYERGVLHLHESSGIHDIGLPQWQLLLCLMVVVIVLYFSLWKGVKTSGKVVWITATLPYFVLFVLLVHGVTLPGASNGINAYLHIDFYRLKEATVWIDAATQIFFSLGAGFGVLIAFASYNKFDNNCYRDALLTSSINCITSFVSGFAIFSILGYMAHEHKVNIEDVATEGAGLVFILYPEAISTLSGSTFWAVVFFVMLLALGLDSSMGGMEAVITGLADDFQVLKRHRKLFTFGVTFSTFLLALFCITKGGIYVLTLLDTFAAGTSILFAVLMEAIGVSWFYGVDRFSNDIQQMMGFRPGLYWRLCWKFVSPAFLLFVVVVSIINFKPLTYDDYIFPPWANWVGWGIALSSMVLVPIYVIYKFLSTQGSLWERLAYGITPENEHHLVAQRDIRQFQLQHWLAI

Structure (SMILES)	extent of antagonism at all nAChR subtypes tested [1]	also measured
C[C@H]1NC(C)(C)CO[C@]1(O)c1cccc(Cl)c1 (racemic) [racemic hydroxybupropion]		convulsions after i.p. administration (mice): induced convulsions
C[C@H]1NC(C)(C)CO[C@]1(O)c1cccc(Cl)c1 [(2R,3R)-4a, (2R,3R)-2-(3-Chlorophenyl)-3,5,5-trimethylmorpholin-2-ol, reference compound]	full antagonist	
C[C@@H]1NC(C)(C)CO[C@@]1(O)c1cccc(Cl)c1 [(2S,3S)-4a, (2S,3S)-2-(3-Chlorophenyl)-3,5,5-trimethylmorpholin-2-ol, reference compound]	full antagonist	times more potent than 2 in inhibiting NE uptake [2]: 7.7 times
C[C@@H]1NC(C)(C)CO[C@@]1(O)c1cccc(F)c1 [Compound 4c, (2S,3S)-2-(3-Fluorophenyl)-3,5,5-trimethylmorpholin-2-ol]	block all nAChR function at an adequately high concentration	
C[C@@H]1NC(C)(C)CO[C@@]1(O)c1cccc(Br)c1 [Compound 4d, (2S,3S)-2-(3-Bromophenyl)-3,5,5-trimethylmorpholin-2-ol]	block all nAChR function at an adequately high concentration	selectivity for inhibition of α4β2-nAChR over NE uptake inhibition (α4β2-nAChR): ~ 1.7 fold
C[C@@H]1NC(C)(C)CO[C@@]1(O)c1cccc([N+](=O)[O-])c1 [Compound 4g, (2S,3S)-2-(3-Nitrophenyl)-3,5,5-trimethylmorpholin-2-ol]	block all nAChR function at an adequately high concentration	
C[C@@H]1NC(C)(C)CO[C@@]1(O)c1cccc2ccccc12 [Compound 4q, (2S,3S)-2-(Naphthalen-1-yl)-3,5,5-trimethylmorpholin-2-ol]		fold higher activity in the tail-flick assay than (2S,3S)-4a [3]: ~ 5 fold
C[C@@H]1NC(C)(C)CO[C@@]1(O)c1ccc2ccccc2c1 [Compound 4r, (2S,3S)-2-(Naphthalen-2-yl)-3,5,5-trimethylmorpholin-2-ol]		fold higher activity in the tail-flick assay than (2S,3S)-4a [3]: ~ 5 fold
CCC[C@@H]1NC(C)(C)CO[C@@]1(O)c1cccc(Cl)c1 [Compound 4t, (2S,3S)-2-(3-Chlorophenyl)-5,5-dimethyl-3-propyl-morpholin-2-ol]	full antagonist	
